Assay results reported in ChEMBL document CHEMBL1148331, “Aziridinyldinitrobenzamides: synthesis and structure-activity relationships for activation by E. coli nitroreductase” (J Med Chem, 2004).
Converted amounts (≈) assume the structure as drawn.

Tests used:
EMT6 [1] = test: Growth inhibitory potency against NTR-Transfected (nitroreductase) mouse mammary cell line known as EMT6-NTRpuro cell line; format: functional, cell-based
Summary of the method: (§1)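 Log-phase cells were seeded in αMEM with 5% FBS at 50–800 cells/well and grown for 18 h. Prodrug was added from DMSO stock diluted in medium and left for 18 h, then washed out. Regrowth lasted 3 days for V79 and EMT6 lines and 4 days for WiDr and Skov3 lines. Cell density was read by sulforhodamine B staining. IC50 was interpolated as 50% of control absorbance on the same plate. Ratio = IC50 of parental (NTR-ve) line / IC50 of NTR-transfected line.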

WiDr-NTR = test: Growth inhibitory potency against NTR-Transfected (nitroreductase) human colon cell line known as WiDr-NTRneo cell line; format: functional, cell-based; summary of the method: as §1
Mus musculus [2] = test: In vivo median growth delay against CD-1 nude mice bearing WiDr-nitroreductase tumors at a dose 750 (umol/kg); format: functional
EMT6 [3] = test: Ratio of growth inhibition of NTR-transfected mouse mammary cell line to that of parental cell line (IC50 (NTR-)/IC50 (NTR+); format: functional; summary of the method: as §1
[4] = Ratio of growth inhibition of NTR-transfected human colon cell line to that of parental cell line (IC50 (NTR-)/IC50 (NTR+); format: functional; summary of the method: as §1
Mus musculus [5] = test: In vivo activity against WiDr-nitroreductase tumors in mice at a dose of 750 (umol/kg); 1/7; format: functional
[6] = Solubility in culture medium; format: physicochemical
Summary of the method: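 Solubility limit (mM) determined in cell culture medium.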

[7] = Partition coefficient (logP); format: physicochemical; details: octanol/water; read-out: logP
Summary of the method: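 Partition measured between n-octanol and water.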

V79 [8] = test: Effective concentration of 10% cell survival for targets in V79 MCL (multicellular layer) cocultures; format: functional, Cricetulus griseus
Summary of the method: (§2)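 V79 multicellular layers were grown on collagen-coated microporous inserts for 3 days, stirred, under 5% CO2/air. Cocultures held 3% V79-NTRpuro activators and 97% V79oua targets; the other layers held targets only. Layers were exposed to prodrug over a concentration range for 5 h at 37 °C under 5% CO2/95% O2. Cells were then plated clonogenically in 1 mM ouabain (targets) or 15 µM puromycin (activators). After 6 days, colonies of more than 50 cells were counted and the concentration giving 10% survival was taken.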

SK-OV-3 [9] = test: Growth inhibitory potency against NTR-Transfected (nitroreductase) human ovarian cell line known as SKOV3-NTR neo cell line; format: functional, cell-based; summary of the method: as §1
V79 [10] = test: Effective concentration of 10% cell survival for targets in V79 MCL (multicellular layer) grown from targets; format: functional, Cricetulus griseus; summary of the method: as §2
SK-OV-3 [11] = test: Ratio of growth inhibition of NTR-transfected human ovarian cell line to that of parental cell line (IC50 (NTR-)/IC50 (NTR+); format: functional; summary of the method: as §1
Mus musculus [12] = test: In vivo activity against WiDr-nitroreductase tumors in mice at a dose of 750 (umol/kg); 0/7; format: functional
V79 [13] = test: Growth inhibitory potency against NTR-Transfected (nitroreductase) chinese hamster fibroblast known as V79-NTRpuro cell line; format: functional, cell-based; details: Cricetulus griseus; summary of the method: as §1
V79 [14] = test: Effective concentration of 10% cell survival for activators in V79 MCL (multicellular layer) cocultures; format: functional, Cricetulus griseus; summary of the method: as §2
Mus musculus [15] = test: In vivo activity against WiDr-nitroreductase tumors in mice at a dose of 178 (umol/kg); 4/7; format: functional
Mus musculus [16] = test: In vivo median growth delay against CD-1 nude mice bearing WiDr-nitroreductase tumors at a dose 178 (umol/kg); format: functional
Mus musculus [17] = test: In vivo activity against WiDr-nitroreductase tumors in mice at a dose of 178 (umol/kg); 0/3; format: functional
Mus musculus [18] = test: In vivo activity against WiDr-nitroreductase tumors in mice at a dose of 1000 (umol/kg); 0/6; format: functional
Mus musculus [19] = test: In vivo median growth delay against CD-1 nude mice bearing WiDr-nitroreductase tumors at a dose 1000 (umol/kg); format: functional
Mus musculus [20] = test: In vivo activity against WiDr-nitroreductase tumors in mice at a dose of 1000 (umol/kg); 1/7; format: functional
Mus musculus [21] = test: In vivo activity against WiDr-nitroreductase tumors in mice at a dose of 178 (umol/kg); 1/7; format: functional
Mus musculus [22] = test: In vivo activity against WiDr-nitroreductase tumors in mice at a dose of 178 (umol/kg); 2/7; format: functional

SMILES	IC50 (EMT6 [1]) [µM]	IC50 (WiDr-NTR) [µM]	Ratio (EMT6 [3])	Ratio [4]	solubility [6] [µM]	logP [7]	IC50 (SK-OV-3 [9]) [µM]	Ratio (SK-OV-3 [11])	IC50 (V79 [13]) [µM]	other results
NC(=O)c1cc([N+](=O)[O-])cc([N+](=O)[O-])c1N1CC1	1.3	13	627	85	1300 (≈ 328 µg/mL)	0.34	6.1	281	1.2	Growth delay (Mus musculus [2]): 47 days; Cures (Mus musculus [5]): 1; Tc (V79 [8]): >2000 µM; T (V79 [10]): >2000 µM; Deaths (Mus musculus [12]): 0; Ac (V79 [14]): 450 µM
NC(=O)c1cc([N+](=O)[O-])c(N2CC2)c([N+](=O)[O-])c1	> 20	> 20	–	–	40 (≈ 10.1 µg/mL)	0.59	> 20	–	> 20	–
CC(=O)CCNC(=O)c1cc(N2CC2)c([N+](=O)[O-])cc1[N+](=O)[O-]	0.31	2.6	1520	63.6	800 (≈ 258 µg/mL)	0.56	2.5	270	0.33	Tc (V79 [8]): 200 µM; T (V79 [10]): 1900 µM; Ac (V79 [14]): 20 µM
O=C(NCCN1CCOCC1)c1cc([N+](=O)[O-])cc([N+](=O)[O-])c1N1CC1	3.4	18	177	32	350 (≈ 128 µg/mL)	0.11	11	>72	7.3	Deaths (Mus musculus [15]): 4; Growth delay (Mus musculus [16]): -1 days; Cures (Mus musculus [17]): 0
CN(CCN1CCOCC1)C(=O)c1cc(N2CC2)c([N+](=O)[O-])cc1[N+](=O)[O-]	1.8	8.1	309	21	3300 (≈ 1250 µg/mL)	-0.26	13	46	1.8	–
NC(=O)c1cc(N2CC2)ccc1[N+](=O)[O-]	67	89	–	–	3400 (≈ 704 µg/mL)	0.7	–	–	81	–
O=C(NCC(O)CO)c1cc([N+](=O)[O-])cc([N+](=O)[O-])c1N1CC1 (configuration not stated)	4.4	12.5	252	71	2500 (≈ 816 µg/mL)	-0.15	7.3	185	6.1	Cures (Mus musculus [18]): 0; Growth delay (Mus musculus [19]): 8 days; Deaths (Mus musculus [20]): 1
CS(=O)(=O)c1cc([N+](=O)[O-])c(N2CC2)cc1C(N)=O	3.6	26	125	33	880 (≈ 251 µg/mL)	-0.41	6.3	160	8.8	Growth delay (Mus musculus [16]): 17 days; Cures (Mus musculus [21]): 1; Deaths (Mus musculus [22]): 2
O=C(NCCCN1CCOCC1)c1cc(N2CC2)c([N+](=O)[O-])cc1[N+](=O)[O-]	0.04	0.24	3310	122	1600 (≈ 607 µg/mL)	-1.05	0.15	732	0.048	–
